Results reported in ChEMBL document CHEMBL1127028, “Thromboxane receptor antagonism combined with thromboxane synthase inhibition. 5. Synthesis and evaluation of enantiomers of 8-[[(4-chlorophenyl)sulfonyl]amino]-4-(3-pyridinylalkyl)octanoic acid” (J Med Chem, 1993).

Legend:
Cavia porcellus [1] = assay: Ex vivo Inhibition of U 46619-induced aggregation of guinea pig platelets at the dose of 10 mg/Kg po per hour expressed as concentration ratio (EC50 of drug/EC50 of control); assay type: functional
Summary of the method: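 Guinea pigs dosed orally at 10 mg/kg; blood sampled 1 h post-dose and platelet aggregation induced ex vivo with U 46619. Result given as concentration ratio, EC50 of U 46619 in drug-treated animals divided by EC50 in vehicle controls (vehicle n = 22). Groups of 4–6 animals; mean ± SEM.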

Thromboxane-A synthase = biological target: T1, Thromboxane-A synthase (Homo sapiens, UniProt P24557); assay: In vitro inhibition of thromboxane synthetase in microsomal platelet preparation
T1 sequence (P24557 whole entry): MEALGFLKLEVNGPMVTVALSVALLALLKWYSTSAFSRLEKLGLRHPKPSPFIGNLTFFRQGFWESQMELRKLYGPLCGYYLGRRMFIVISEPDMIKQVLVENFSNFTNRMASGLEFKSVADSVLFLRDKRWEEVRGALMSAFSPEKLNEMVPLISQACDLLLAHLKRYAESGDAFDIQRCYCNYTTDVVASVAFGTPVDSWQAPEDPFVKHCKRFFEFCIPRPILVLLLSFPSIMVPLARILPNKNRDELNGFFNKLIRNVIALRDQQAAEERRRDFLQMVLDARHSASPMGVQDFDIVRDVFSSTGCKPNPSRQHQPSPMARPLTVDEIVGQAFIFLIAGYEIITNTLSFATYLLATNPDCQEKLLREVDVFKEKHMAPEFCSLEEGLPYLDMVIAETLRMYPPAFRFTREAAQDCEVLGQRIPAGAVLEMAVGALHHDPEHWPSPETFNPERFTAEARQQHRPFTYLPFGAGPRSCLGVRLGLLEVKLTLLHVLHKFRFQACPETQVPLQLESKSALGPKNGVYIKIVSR

Homo sapiens [2] = species: Homo sapiens; assay: Inhibition of U 46619-induced Aggregation of Human Platelet-rich Plasma; assay type: functional
Summary of the method: (§1)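 Human platelets (washed, or platelet-rich plasma) were aggregated with U 46619, a TxA2/PGH2 mimetic. The test agent was titrated against this challenge and reported as an IC50.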

Homo sapiens [3] = species: Homo sapiens; assay: Inhibition of U 46619-induced Aggregation of human Washed platelets; assay type: functional; summary of the method: as §1
Cavia porcellus [4] = assay: Ex vivo Inhibition of U 46619-induced aggregation of guinea pig platelets at the dose of 3 mg/Kg po per hour expressed as concentration ratio (EC50 of drug/EC50 of control); assay type: functional
Summary of the method: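 Oral dosing of guinea pigs at 3 mg/kg, blood drawn 1 h later, then ex vivo U 46619-induced platelet aggregation measured. Concentration ratio is EC50 of U 46619 for the treated group over EC50 for vehicle controls (n = 22). 4–6 animals per group; values are mean ± SEM.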

Homo sapiens [5] = species: Homo sapiens; assay: Inhibition of U 46619-induced Aggregation of Human Washed Platelets; assay type: functional; summary of the method: as §1

Row | SMILES | IC50 (Thromboxane-A synthase) [nM] | IC50 (Homo sapiens [2]) [nM] | IC50 (Homo sapiens [3]) [nM] | IC50 (Homo sapiens [5]) [nM] | Concentration ratio (Cavia porcellus [1]) | Concentration ratio (Cavia porcellus [4])
1 | O=C(O)CC[C@@H](CCCCNS(=O)(=O)c1ccc(Cl)cc1)CCCc1cccnc1 | 4.5 | 0.55 | 26 | – | 54 | –
2 | O=C(O)CCC(CCCCNS(=O)(=O)c1ccc(Cl)cc1)CCOc1cccnc1 (stereo unspecified) | 2.6 | 0.28 | – | – | – | >100
3 | O=C(O)CCC(CCCCNS(=O)(=O)c1ccc(Cl)cc1)CCCc1cccnc1 (stereo unspecified) | – | 0.39 | – | – | 27 | –
4 | O=C(O)CC[C@H](CCCCNS(=O)(=O)c1ccc(Cl)cc1)CCCc1cccnc1 | 5 | 0.38 | – | 11 | 43 | –

Second part, led by results:

Row | IC50 (Thromboxane-A synthase) [nM] | IC50 (Homo sapiens [2]) [nM] | IC50 (Homo sapiens [3]) [nM] | IC50 (Homo sapiens [5]) [nM] | SMILES | Concentration ratio (Cavia porcellus [1]) | Concentration ratio (Cavia porcellus [4])
5 | 3.5 | 0.32 | 10 | – | O=C(O)CC[C@H](CCCCNS(=O)(=O)c1ccc(Cl)cc1)CCOc1cccnc1 | – | 90
6 | 13 | 0.53 | 9 | – | O=C(O)CC[C@@H](CCCCNS(=O)(=O)c1ccc(Cl)cc1)CCOc1cccnc1 | – | 66
